This is one part of a sample in which hits are shown more often than they occur.
TLR9-MyD88 inh – inhibitors of TLR9-MyD88 association in cells, primary screen, cell-based, CHO, BLA complementation, fluorescence; Toll-like receptor 9 (Homo sapiens) + Myeloid differentiation primary response protein …; inhibition, % at 4.98 µM; 340,000 tested, 0.21% active; CCF4 FRET ratio;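 active = inhibition above the mean over all tested compounds plus 3 SD, cut at about 21% in these data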;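 also: 0% = DMSO only wells and 100% = clavulanate BLA inhibitor control wells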
TLR4-MyD88 BLA – inhibitors of TLR4-MyD88 association in cells, primary screen, cell-based, HeLa CL3-4, BLA complementation, FRET ratio. HeLa CL3-4 TLR4/MyD88 BLA complementation. inhibition, % at 8.4 µM. 200,000 tested, 0.18% active. AID 861, 2007; in the data active = inhibition above about 25%;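 also: 0% = vehicle and 100% = reference inhibitor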
UPR CHOP act – activators of apoptotic CHOP UPR arm, primary screen, cell-based, CHO-CHOP luciferase reporter, luminescence, uHTS; UPR activation; percent of tunicamycin response over DMSO baseline; activation, % at 10 µM; 330,000 tested, 0.34% active; AID 449763, 2010;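 active = at 10 µM dose, activation of 40% or more, normalized to positive control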;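 also: 100% = tunicamycin at 10 µg/mL and 0% = DMSO alone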
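System: CHO-CHOP luciferase reporter cell line; amount: 500 cells/well; buffer or medium: F12 medium containing 10% fetal bovine serum; incubation: 6 h compound exposure at 37 °C after overnight seeding; measured by: luciferase luminescence after 10 min with Steady-Glo reagent; evaluation: % reporter activation, DMSO baseline versus tunicamycin full activation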
NOD2 RIPK2 PPI – NOD2-RIPK2 binding disruptors in cells, primary screen, fluorescence, CHO cells, BLA complementation | CCF4 ratio | inhibition, % at 4.98 µM | 360,000 tested, 0.38% active | AID 624267, 2012; in the data active = inhibition above about 21%;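 also: 0% = vehicle only and 100% = reference blocker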
UPR XBP1 act – activators of adaptive XBP1 UPR arm, primary screen, cell-based, CHO-XBP1 luciferase reporter, luminescence, uHTS; 330,000 tested, 0.33% active; activation, % at 20 µM; IRE1-XBP1 UPR activation; percent of tunicamycin response, DMSO as zero;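 active = versus positive control, 20 µM dose yields 30% or more activation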;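 also: 100% = tunicamycin at 10 µg/mL and 0% = DMSO only wells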
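Material – CHO cell line with stable XBP1 luciferase reporter · Buffer or medium – F12 plus 10% FBS · Compound – single point, 20 µM final compound, 1% DMSO · Schedule – 16-18 h cell attachment at 37 °C, then 6 h compound exposure · Signal – Steady-Glo luminescence read · Benchmarks – high control tunicamycin 10 µg/mL final, low control DMSO vehicle only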
CHOP inhibitor – inhibitors of CHOP promoter induction, primary screen, cell-based, unfolded protein response, luciferase reporter; AID 2732, 2010; CHO-K1 CHOP-promoter luciferase, tunicamycin-induced, 15-18 h; 220,000 tested, 3.8% active; inhibition, % at 10 µM;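 active = compounds that reduced the stress-induced luciferase reporter signal by more than about 70% of percent inhibition, limit read from the data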;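 also: 0% = tunicamycin plus vehicle and 100% = wells without tunicamycin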
NOD2-RIPK2 conf – NOD2-RIPK2 binding disruptors, retest, confirmation, fluorescence, CHO cells, BLA complementation, triplicate. shares compounds with NOD2 RIPK2 PPI. CCF4 FRET. inhibition, % at 4.98 µM. 1,200 tested, 70% active;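 active = mean inhibition across replicates above a set limit taken from the earlier primary screen, cut at about 21% in these data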;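 also: 0% = DMSO-only wells and the high end = clavulanate BLA-blocked wells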
BLA counter – counter-screen for NOD2-RIPK2 interaction inhibitors: BLA reporter; shares compounds with NOD2 RIPK2 PPI; CHO BLA reporter, CCF4 FRET ratio, counterscreen; inhibition, % at 4.98 µM; 1,200 tested, 57% active;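 active = mean inhibition above the low-control mean inhibition plus three low-control SD, cut at about 11% in these data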;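 also: 0% = DMSO only wells and 100% = clavulanate high control wells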
* marks the source's active call; other numbers are inactive results; nt = not tested or not shown.

SMILES	TLR9-MyD88 inh	TLR4-MyD88 BLA	UPR CHOP act	NOD2 RIPK2 PPI	UPR XBP1 act	CHOP inhibitor	NOD2-RIPK2 conf	BLA counter
CN(C)C(=O)c1nc2ccccc2s1	8	-3	1	-11	3	-17	nt	nt
CCCCCNC(=O)C(c1cc2ccccc2o1)n1c(=O)c(-c2cc3ccccc3[nH]2)nc2ccccc21 (configuration not stated)	nt	nt	nt	48*	nt	nt	43*	66*
O=C1CCN2C=Nc3cccc4ccc1c2c34	16	11	-1	23*	0	24	32*	38*
CN(C)CCCN(C(=O)CCOc1ccccc1)c1nc2ccc(F)cc2s1	18	7	nt	47*	nt	52	17	0
CCOc1ccccc1C(=O)N[C@H](C(=O)OCC(=O)Nc1nnc(-c2ccccc2)o1)C(C)C	5	nt	nt	-12	nt	nt	nt	nt
NS(=O)(=O)c1ccc(N/C=C\C(=O)c2ccc3ccccc3c2)cc1	1	2	2	24*	3	-26	4	12*
COC(=O)C1C(OC)=CC(=O)C2CCCCC21 (configuration not stated)	1	nt	nt	-12	nt	nt	nt	nt
CCOc1ccc(C(=O)NC(Cc2ccccc2)C(=O)OC)cc1 (configuration not stated)	7	5	6	-10	-1	-32	nt	nt
O=[N+]([O-])c1ccc(N/N=C/c2cccc(O)c2)cc1	7	nt	6	22*	5	nt	24*	32*
CCc1ccc(OCC(=O)NC(=S)Nc2ccc(S(=O)(=O)NC3CCCCC3)cc2)cc1	2	4	0	-7	-2	56	nt	nt
COc1cc(C(=O)N/N=C/c2ccc(OC)c(CN3CCN(c4ccc(F)cc4)CC3)c2)ccc1O	10	14	-2	2	-3	-13	nt	nt
NC(=O)C1CCN(C(=O)c2ccc3c(c2)S(=O)(=O)c2ccccc2C3=O)CC1	-6	nt	0	-12	-2	nt	nt	nt
Cn1cnc([N+](=O)[O-])c1S(=O)(=O)Oc1cccc2ccccc12	15	nt	nt	56*	nt	nt	55*	1
O=S(=O)(Nc1ccc(C(O)(C(F)(F)F)C(F)(F)F)cc1)c1cccc2cccnc12	nt	nt	nt	5	nt	nt	nt	nt
COc1ccc2oc(=O)c(-c3nnc(NCc4ccco4)s3)cc2c1	20	12	6	21*	1	-21	49*	49*
CN(CC(O)COc1ccccc1F)C1CCCCC1 (configuration not stated)	-4	10	-1	0	-1	12	nt	nt
Cc1cc(N2CCOCC2)ccc1/C=C\[N+](=O)[O-]	7	14	28	51*	-5	62	55*	4
CCN(CCNC(=O)C1CCCN(Cc2nc(-c3ccc(OC)cc3)oc2C)C1)c1ccccc1 (configuration not stated)	-8	-6	0	-8	4	50	nt	nt
COC(=O)N(C)C[C@H]1OCc2cnnn2CCCC(=O)N([C@H](C)CO)C[C@H]1C	-10	nt	nt	8	nt	nt	nt	nt
CCOc1ccccc1C(=O)NCC(=O)NCC(C)(C)N1CCOCC1	-11	nt	1	29*	-4	nt	-4	-2
Cc1cc2nc(C(C)(C)C)c(Cc3ccccc3C(F)(F)F)n2c(C)c1Br	nt	nt	nt	-12	nt	nt	nt	nt
CCc1nc2c(OCCC3CCCCC3)cccn2c1N(C)C(=O)c1ccc(C)cc1	nt	nt	nt	0	nt	nt	nt	nt
CCOC(=O)c1ccc2c(c1)nc(SCC(=O)c1ccco1)n2CC	-10	2	5	-8	-1	28	nt	nt
